We go through 23 molecules from BindingDB's records for doi:10.1016/j.ejmech.2016.09.032 (China Pharmaceutical University, 2017).

Experiment [1] concerns the target T1, Integrin alpha-IIb/beta-3 (Homo sapiens, UniProt P08514+P05106). Nature of the experiment: Antagonist activity at GP2b/GP3a receptor in human platelet rich plasma assessed as inhibition of ADP-induced platelet aggregation preincubated for 1 min followed by ADP addition by aggregometric method. The essentials: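 Human PRP from apheresis platelets, PPP from centrifugation at 3000r/min for 10 min used as reference. Compound in saline or 0.2% aqueous DMSO added to PRP, incubated 1 min, then ADP 20 μM (per table footnotes; methods list 10 μM) added. Light transmission aggregometry at 37°C, maximal aggregation vs PPP. Inhibition relative to control aggregation ratio. IC50 from at least four concentrations.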

Experiment [2] concerns the target T1, Integrin alpha-IIb/beta-3. Briefly: Antagonist activity at GP2b/GP3a receptor in human platelet rich plasma assessed as inhibition of collagen-induced platelet aggregation preincubated for 1 min […] by aggregometric method. The essentials: (§1)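 Aggregometry at 37°C in human apheresis PRP, PPP as reference. Compound in saline or 0.2% aqueous DMSO preincubated 1 min before inducer: collagen 1 μg/ml, thrombin 0.26 U/ml or U46619 2 μM (figure and table values; methods state 9 μg/ml, 1 U/ml, 6 μM). Percent inhibition vs control. IC50 from at least four concentrations, means of two to three dose-response curves.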

Experiment [3] concerns the target T1, Integrin alpha-IIb/beta-3. Nature of the experiment: Antagonist activity at GP2b/GP3a receptor in human platelet rich plasma assessed as inhibition of U46619-induced platelet aggregation preincubated for 1 min […] by aggregometric method. The essentials:
as §1

In experiment [4] the target is T1, Integrin alpha-IIb/beta-3. Nature of the experiment: Antagonist activity at GP2b/GP3a receptor in human platelet rich plasma assessed as inhibition of thrombin-induced platelet aggregation preincubated for 1 min […] by aggregometric method. Summed up: as §1

T1 sequence (P05106 27-788 limits assumed): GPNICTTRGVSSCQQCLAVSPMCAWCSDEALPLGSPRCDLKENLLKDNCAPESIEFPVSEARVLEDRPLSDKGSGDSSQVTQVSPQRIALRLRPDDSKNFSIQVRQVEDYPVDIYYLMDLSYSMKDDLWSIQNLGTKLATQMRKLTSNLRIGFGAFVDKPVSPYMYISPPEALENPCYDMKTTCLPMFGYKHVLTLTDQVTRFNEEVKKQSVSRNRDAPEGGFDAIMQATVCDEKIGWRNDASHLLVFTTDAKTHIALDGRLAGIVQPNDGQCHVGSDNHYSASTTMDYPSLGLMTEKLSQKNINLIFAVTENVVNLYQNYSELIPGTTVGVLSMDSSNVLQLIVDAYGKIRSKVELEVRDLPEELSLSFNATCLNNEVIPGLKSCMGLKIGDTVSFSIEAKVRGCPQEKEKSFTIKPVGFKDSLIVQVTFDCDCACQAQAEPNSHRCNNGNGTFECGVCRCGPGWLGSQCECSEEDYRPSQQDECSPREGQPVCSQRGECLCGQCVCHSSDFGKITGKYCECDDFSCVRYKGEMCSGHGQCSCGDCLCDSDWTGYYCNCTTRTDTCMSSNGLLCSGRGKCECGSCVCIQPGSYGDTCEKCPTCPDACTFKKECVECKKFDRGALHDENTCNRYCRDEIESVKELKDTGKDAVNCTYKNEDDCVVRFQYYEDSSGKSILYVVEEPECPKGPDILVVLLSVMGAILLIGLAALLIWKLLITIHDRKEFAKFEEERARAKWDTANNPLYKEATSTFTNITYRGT
T1 sequence (P08514 32-887 limits assumed): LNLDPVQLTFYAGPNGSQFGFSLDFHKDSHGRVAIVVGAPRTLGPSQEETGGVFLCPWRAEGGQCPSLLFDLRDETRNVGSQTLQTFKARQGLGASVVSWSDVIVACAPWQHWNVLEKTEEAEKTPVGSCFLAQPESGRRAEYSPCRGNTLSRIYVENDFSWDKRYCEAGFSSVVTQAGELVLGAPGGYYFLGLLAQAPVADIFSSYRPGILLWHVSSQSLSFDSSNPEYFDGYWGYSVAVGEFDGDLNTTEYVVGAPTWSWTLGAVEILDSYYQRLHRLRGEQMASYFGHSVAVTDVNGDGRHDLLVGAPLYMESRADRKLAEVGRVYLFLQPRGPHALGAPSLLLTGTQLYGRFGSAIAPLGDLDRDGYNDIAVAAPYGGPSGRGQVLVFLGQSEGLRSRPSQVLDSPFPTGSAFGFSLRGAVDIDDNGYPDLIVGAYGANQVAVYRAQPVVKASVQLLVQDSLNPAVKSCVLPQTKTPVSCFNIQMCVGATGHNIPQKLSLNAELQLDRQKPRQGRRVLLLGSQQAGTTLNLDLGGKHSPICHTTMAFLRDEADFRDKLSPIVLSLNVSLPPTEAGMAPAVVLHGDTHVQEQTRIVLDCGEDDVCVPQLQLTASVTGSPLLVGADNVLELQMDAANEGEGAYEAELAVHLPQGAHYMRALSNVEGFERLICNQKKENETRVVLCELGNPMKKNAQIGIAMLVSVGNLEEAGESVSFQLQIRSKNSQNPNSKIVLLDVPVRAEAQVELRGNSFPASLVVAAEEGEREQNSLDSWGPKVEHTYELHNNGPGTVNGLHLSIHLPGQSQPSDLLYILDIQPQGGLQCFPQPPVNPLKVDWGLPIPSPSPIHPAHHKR
T1 sequence (P08514 891-1039 limits assumed): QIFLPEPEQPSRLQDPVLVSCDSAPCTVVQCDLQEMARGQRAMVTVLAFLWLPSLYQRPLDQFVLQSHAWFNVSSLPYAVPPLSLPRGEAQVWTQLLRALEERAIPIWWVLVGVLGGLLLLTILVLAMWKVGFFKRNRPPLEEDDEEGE

The IC50 is the concentration that gives 50% inhibition. On to `O=C(O)C(Cc1ccc2cc(OCCCN3CCNCC3)ccc2c1)NS(=O)(=O)c1ccc(Br)cc1` (centres undefined), for which the IC50 in experiment [1] amounted to 0.37 µM.
Still for that read-out and setting: to `O=C(NC(Cc1ccc2cc(OCCCN3CCNCC3)ccc2c1)C(=O)O)c1cccc(F)c1` (centres undefined) belongs 6.38 µM.
Take `O=C(NC(Cc1ccc2cc(OCCCN3CCNCC3)ccc2c1)C(=O)O)c1ccccc1` (centres undefined): the IC50 in experiment [1] worked out at 7.9 µM.
Still for that read-out and setting: to `COc1ccc(C(=O)NC(Cc2ccc3cc(OCCCN4CCNCC4)ccc3c2)C(=O)O)cc1` (centres undefined) belongs 12.7 µM; to `O=C(O)C(Cc1ccc2cc(OCCCCN3CCNCC3)ccc2c1)NS(=O)(=O)c1ccc(Br)cc1` (centres undefined), 18.8 µM.
`N=C(N)c1ccc(COc2ccc3cc(CC(NS(=O)(=O)c4ccccc4)C(=O)O)ccc3c2)cc1` (centres undefined): the IC50 in experiment [2] came to 27.7 µM; in experiment [3] it was 23.6 µM; in experiment [1], 0.84 µM; in experiment [4] it was 22.9 µM.
As for `O=C(O)C(Cc1ccc2cc(OCC3CCNCC3)ccc2c1)NS(=O)(=O)c1ccc(Br)cc1` (centres undefined), the IC50 in experiment [1] is above 100 µM.
Take `CCCC(=O)NC(Cc1ccc2cc(OCCCN3CCNCC3)ccc2c1)C(=O)O` (centres undefined): the IC50 in experiment [1] is 5.4 µM.
On the same count and under the same terms, under `O=C(NC(Cc1ccc2cc(OCCCN3CCNCC3)ccc2c1)C(=O)O)c1ccc([N+](=O)[O-])cc1` (centres undefined) stands 3.4 µM; under `O=C(O)C(Cc1ccc2cc(OCCC3CCNCC3)ccc2c1)NS(=O)(=O)c1ccc(Br)cc1` (centres undefined), above 100 µM.
Still for that read-out and setting: under `O=C(O)C(Cc1ccc2cc(OCCCN3CCNCC3)ccc2c1)NS(=O)(=O)c1ccc([N+](=O)[O-])cc1` (centres undefined) stands 0.2 µM.
The same measure, in the same setting: under `O=C(O)C(Cc1ccc2cc(OCCCN3CCNCC3)ccc2c1)NS(=O)(=O)c1ccc(F)cc1` (centres undefined) stands 0.28 µM.
For the molecule `CCCC(=O)NC(Cc1ccc2cc(OCc3ccc(C(=N)N)cc3)ccc2c1)C(=O)O` (centres undefined), the half-maximal inhibitory concentration (IC50) in experiment [1] was found to be 1.08 µM.
Still for that read-out and setting: to `CCCCS(=O)(=O)NC(Cc1ccc2cc(OCc3ccc(C(=N)N)cc3)ccc2c1)C(=O)O` (centres undefined) belongs 3.29 µM.
Still for that read-out and setting: under `O=C(NC(Cc1ccc2cc(OCCCN3CCNCC3)ccc2c1)C(=O)O)c1ccc(F)cc1` (centres undefined) stands 7.6 µM.
On to `CCCCS(=O)(=O)NC(Cc1ccc2cc(OCCCN3CCNCC3)ccc2c1)C(=O)O` (centres undefined), for which, in experiment [1], the IC50 was 0.52 µM.
On the same count and under the same terms, under `Cc1ccc(S(=O)(=O)NC(Cc2ccc3cc(OCc4ccc(C(=N)N)cc4)ccc3c2)C(=O)O)cc1` (centres undefined) stands 4.01 µM; under `N=C(N)c1ccc(COc2ccc3cc(CC(NC(=O)c4ccc([N+](=O)[O-])cc4)C(=O)O)ccc3c2)cc1` (centres undefined), 2.1 µM.
For the molecule `O=C(O)C(Cc1ccc2cc(OCCCN3CCNCC3)ccc2c1)NS(=O)(=O)c1ccccc1` (centres undefined), the IC50 is 1.32 µM in experiment [2], 1.01 µM in experiment [3], 0.18 µM in experiment [1] and 0.53 µM in experiment [4].
In the case of `O=C(O)C(Cc1ccc2cc(OCCN3CCNCC3)ccc2c1)NS(=O)(=O)c1ccc(Br)cc1` (centres undefined), the IC50 in experiment [1] came to 12.8 µM.
The same measure, in the same setting: under `COc1ccc(S(=O)(=O)NC(Cc2ccc3cc(OCCCN4CCNCC4)ccc3c2)C(=O)O)cc1` (centres undefined) stands 1.65 µM.
Same read-out and setting: under `O=C(NC(Cc1ccc2cc(OCCCN3CCNCC3)ccc2c1)C(=O)O)c1cc(Cl)cc(Cl)c1` (centres undefined) stands 24.6 µM; under `O=C(O)C(Cc1ccc2cc(OCCCC3CCNCC3)ccc2c1)NS(=O)(=O)c1ccc(Br)cc1` (centres undefined), above 100 µM.
